For one data set, the system named is Cynomolgus monkey. Kind of data set: Ex-vivo inhibition of LPS-induced IL-1beta production in cynomolgus monkey whole blood. It counts as functional, organism-based. Conditions: Macaca fascicularis. Summed up:
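Cynomolgus monkey given 10 mg/kg (route not stated); blood drawn at several timepoints. At each timepoint, 50% whole blood stimulated ex vivo with 25 ng/ml LPS for 2 hr, then 3 mM ATP for 3 hr. Supernatant IL-1β measured (n = 3) and related to total plasma concentration.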

Data set [1] can be described thus: Metabolic stability in human blood. It counts as ADME. Conditions: read-out: Stability (converted).
For data set [2], the target named is Glutamate NMDA receptor (Rattus norvegicus) (UniProt P35439+Q00959+Q00960+Q00961+Q62645+Q8VHN2+Q9R1M7). Kind of data set: Inhibition of rat NMDA receptor PCP binding site at 10 uM. The format is protein-complex assay. Summed up:
(§1)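 Outsourced broad receptor-screening panel of 78 targets, each tested at a single 10 uM concentration; read-out is percent inhibition. Detailed conditions are given only in the Supporting Information.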

The subject of data set [3] is Plasma. The data set can be described thus: Metabolic stability in human plasma at 10 uM after 4 hrs by LC/MS/MS analysis. The format is ADME, cell-free.
In data set [4] the test system is Plasma. Kind of data set: Metabolic stability in rat plasma at 10 uM after 4 hrs by LC/MS/MS analysis. It counts as ADME, cell-free.
The nature of data set [5]: Volume of distribution at steady state in rat at 2 mg/kg, po and 0.5 mg/kg, iv administered as single dose. The format is ADME, organism-based. The following applies: in vivo, read-out: Vdss. The method in brief:
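Rats given a single dose, iv 0.5 mg/kg or po 2 mg/kg, with n ≥ 2 per time point. Bioavailability is derived from the po and iv exposures. Vdss is reported in L/kg.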

Data set [6] has as its target Melatonin receptor type 1A (Homo sapiens) (UniProt P48039). Kind of data set: Inhibition of human melatonin receptor type 1A at 10 uM. The method in brief: as §1
In data set [7] the target is Adrenergic receptor alpha-1 (Rattus norvegicus) (UniProt P15823+P23944+P43140). Kind of data set: Inhibition of rat alpha1-adrenoceptor at 10 uM. The method in brief: as §1
For data set [8], the target named is Muscarinic acetylcholine receptor M4 (Homo sapiens) (UniProt P08173). Kind of data set: Inhibition of human muscarinic M4 receptor at 10 uM. The method in brief:
as §1

Data set [9] addresses 5-hydroxytryptamine receptor 7 (Homo sapiens) (UniProt P34969). Kind of data set: Inhibition of human 5-HT7 receptor at 10 uM by radioligand binding assay. The method in brief:
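Commercial receptor scan across a 78-target panel, with percent inhibition measured at a test concentration of 10 uM.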

Chain of Melatonin receptor type 1A (Homo sapiens) (P48039 whole entry): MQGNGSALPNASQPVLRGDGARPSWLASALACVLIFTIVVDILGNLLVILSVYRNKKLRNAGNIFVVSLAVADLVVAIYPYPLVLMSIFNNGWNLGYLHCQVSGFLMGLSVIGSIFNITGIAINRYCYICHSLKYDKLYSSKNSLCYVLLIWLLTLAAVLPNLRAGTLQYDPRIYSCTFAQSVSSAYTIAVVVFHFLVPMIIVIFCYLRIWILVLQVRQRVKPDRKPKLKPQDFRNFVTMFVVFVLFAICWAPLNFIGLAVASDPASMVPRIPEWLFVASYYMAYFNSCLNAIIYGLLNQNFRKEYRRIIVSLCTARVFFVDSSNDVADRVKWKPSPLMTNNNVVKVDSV
Chain of Muscarinic acetylcholine receptor M4 (Homo sapiens) (P08173 whole entry): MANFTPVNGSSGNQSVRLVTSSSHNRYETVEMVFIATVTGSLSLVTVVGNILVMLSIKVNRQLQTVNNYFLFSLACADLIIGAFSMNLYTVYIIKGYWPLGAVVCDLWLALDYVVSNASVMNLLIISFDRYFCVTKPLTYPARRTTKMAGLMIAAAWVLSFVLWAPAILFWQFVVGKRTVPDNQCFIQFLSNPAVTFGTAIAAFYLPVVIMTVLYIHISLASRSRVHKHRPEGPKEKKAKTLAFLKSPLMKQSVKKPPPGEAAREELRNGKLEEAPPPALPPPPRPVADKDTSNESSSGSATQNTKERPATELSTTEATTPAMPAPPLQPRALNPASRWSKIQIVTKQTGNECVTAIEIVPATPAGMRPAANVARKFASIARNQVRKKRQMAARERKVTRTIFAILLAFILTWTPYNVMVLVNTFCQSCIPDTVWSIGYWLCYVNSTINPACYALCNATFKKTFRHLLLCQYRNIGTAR
Chain of 5-hydroxytryptamine receptor 7 (Homo sapiens) (P34969 whole entry): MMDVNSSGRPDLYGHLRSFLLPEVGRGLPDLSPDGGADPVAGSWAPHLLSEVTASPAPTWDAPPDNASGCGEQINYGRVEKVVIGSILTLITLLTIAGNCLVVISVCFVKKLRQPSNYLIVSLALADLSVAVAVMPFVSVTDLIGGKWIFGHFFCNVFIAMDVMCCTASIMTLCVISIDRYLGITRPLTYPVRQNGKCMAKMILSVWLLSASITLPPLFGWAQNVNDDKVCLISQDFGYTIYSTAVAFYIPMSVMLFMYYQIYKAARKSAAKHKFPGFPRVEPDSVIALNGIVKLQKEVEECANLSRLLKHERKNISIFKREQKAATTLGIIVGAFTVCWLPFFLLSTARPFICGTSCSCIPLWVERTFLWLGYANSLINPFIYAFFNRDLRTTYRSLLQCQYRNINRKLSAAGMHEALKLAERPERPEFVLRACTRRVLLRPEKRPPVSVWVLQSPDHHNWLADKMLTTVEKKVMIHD

Turning to `Cc1cc(Cl)c(OCCO)cc1NC(=O)C1=CNC(=O)C[C@H]1c1ccc(F)cc1`, the midpoint of inhibition with Cynomolgus monkey, the IC50, lay at 300 nM. For the same molecule, in data set [1], the half-life was 3 h. The inhibition in [2], in [6], in data set [7], in data set [8] and in [9] was less than 30% each time. Moreover, the Stability result with Plasma [3] and in the data set on Plasma [4] was “Stable” throughout. In addition, the Vd in data set [5] was 2.2 L/kg.

For the origin of these results see ChEMBL document CHEMBL3739255, “Novel Series of Dihydropyridinone P2X7 Receptor Antagonists” (J Med Chem, 2015).
